Five compounds from article PMC10498798 (Mycobiology, 2023) can be followed below.

The test system of assay [1] is NO production in LPS-stimulated RAW 264.7 macrophages. Nature of the assay: Nitrite. It is filed as cell-based, murine. Summed up:
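RAW 264.7 cells were seeded at 2x10^5 per well and grown to about 70% confluence, then serum-starved in 1% FBS medium. Test compound was given at non-cytotoxic concentrations for 24 h at 37 °C, then cells were stimulated with 1 µg/mL LPS for 24 h. Supernatant nitrite was measured with Griess reagent (30 °C, 20 min) at 550 nm against a sodium nitrite standard curve. Runs were in triplicate, and IC50 came from inhibition-concentration plots.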

In another assay the test system is RAW 264.7 macrophages. As to the kind of experiment: MTT cell viability of RAW 264.7 macrophages. The assay is classed as cell-based, murine. Summed up:
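RAW 264.7 cells were kept in DMEM with 10% FBS and penicillin/streptomycin at 37 °C, 5% CO2. Exponential-phase cells (5x10^4 per well) were exposed to serially diluted test compound (50-25-12.5-6.25 µg/mL) plus 1 µg/mL LPS for 36 h. MTT (0.5 mg/mL) was then added for 4 h at 37 °C. Formazan was dissolved in DMSO and read at 570 nm. Runs were in triplicate.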

The test system of assay [2] is Hep-G2 (Human hepatocellular carcinoma). As to the kind of experiment: MTT cytotoxic assay, Hep-G2. The note with it: for IC50: Homo sapiens, HepG2, 36 h, read-out: IC50 Hep-G2. The assay is classed as cell-based. A general note: Tetrazolium assays rely on reduction of a dye to a coloured formazan, in cell work by metabolically active cells.
Assay [3] relates to A549 (Human lung carcinoma). As to the kind of experiment: MTT cytotoxic assay, A549. The assay is classed as cell-based. The following applies: for IC50: Homo sapiens, A549, 36 h, read-out: IC50 A549.
Assay [4] has as its system MCF-7 (Human breast adenocarcinoma). Nature of the assay: MTT cytotoxic assay, MCF-7. The following applies: for IC50: Homo sapiens, MCF7, 36 h, read-out: IC50 MCF-7. The assay is classed as cell-based.
For assay [5], the system named is Vero cells (monkey kidney epithelial cells). As to the kind of experiment: MTT cytotoxic assay, Vero cells. The assay is classed as cell-based. The following applies: for IC50 Vero: MTT; for IC50: Primates, Vero.
The target in assay [6] is T1, porcine pancreatic lipase (Type II) (Sus scrofa, UniProt P00591).
T1 sequence (P00591 1-450): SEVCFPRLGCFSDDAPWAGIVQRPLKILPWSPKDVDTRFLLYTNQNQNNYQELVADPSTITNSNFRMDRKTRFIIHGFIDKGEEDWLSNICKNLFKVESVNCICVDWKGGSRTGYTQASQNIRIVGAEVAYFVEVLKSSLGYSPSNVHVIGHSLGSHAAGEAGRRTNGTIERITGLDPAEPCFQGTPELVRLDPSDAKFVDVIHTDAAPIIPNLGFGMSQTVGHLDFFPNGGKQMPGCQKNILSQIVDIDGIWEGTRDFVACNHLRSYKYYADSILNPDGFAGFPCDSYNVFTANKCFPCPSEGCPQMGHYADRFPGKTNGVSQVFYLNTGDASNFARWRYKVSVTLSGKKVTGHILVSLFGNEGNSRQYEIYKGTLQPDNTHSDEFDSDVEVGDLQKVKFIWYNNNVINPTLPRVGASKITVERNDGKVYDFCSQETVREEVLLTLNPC
As to the kind of experiment: Lipase inhibitory assay. The note with it: for inhibition at 500 µg/mL / inhibition at 125 µg/mL / inhibition at 250 µg/mL: read-out: Enzyme inhibition (pancreatic lipase). The assay is classed as biochemical. An outline of the steps: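 Porcine pancreatic lipase (Type II, 0.1 mg) was mixed with 6.66 μM p-nitrophenyl palmitate in ethanol/acetonitrile (2:1, v/v) and test compound in 0.061 M Tris-HCl, pH 8.5. The mixture was incubated at 37 °C for 25 min, stopped with ethanol, and substrate hydrolysis read at 405 nm. Runs were in triplicate. IC50 was estimated from inhibition-versus-concentration plots.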

For assay [7], the system named is α-glucosidase from Saccharomyces cerevisiae. As to the kind of experiment: Alpha-glucosidase inhibitory assay. The assay is classed as biochemical. The following applies: for α-glucosidase inhibition rate: concentration of 400 µg/mL; for IC50: read-out: IC50 α-glucosidase, µM equivalent, converted from µg/mL.
[8] abbreviates: 36 h, read-out: IC50 Vero, MTT, 36 h.
Where [9] appears, read: Mus musculus, RAW264.7, read-out: NO inhibition.
The mark [10] stands for this setting: read-out: IC50 Vero, μM equivalent, converted from µg/mL.

In brackets after ≈: the same amount, converted by molar mass. Entries after “also recorded” stand apart in the source; their conditions may differ. Read-outs that look alike come from different tables or passages of the source.

The inhibition is how much of the control response was suppressed.

For `COc1cc(O)cc(O)c1C(=O)/C=C/c1ccccc1` [Cardamonin, reference compound], in assay [1] (LPS-stimulated RAW 264.7), the “NO half-maximal inhibitory concentration (IC50)” value came to 0.62 µg/mL. In assay [1] (test concentration 0.81 µg/mL (3 µM), LPS 1 µg/mL), this compound had an NO inhibition of 86.93 ± 0.96%. The Cell survival in the assay on RAW 264.7 macrophages (test concentration 0.81 µg/mL (3 µM)) came out at 71.80 ± 0.51%.

For the compound `CC(C)[C@@H](C)/C=C/[C@@H](C)[C@H]1CC[C@H]2C3=C[C@@H](O)[C@@]4(O)C[C@@H](O)CC[C@]4(C)[C@H]3CC[C@]12C` [Compound (1), cerevisterol], the IC50 in assay [2], in assay [3], in assay [4] and in assay [5] (setting [8]) was more than 50 µg/mL throughout. Moreover, in assay [2] (MTT, 36 h), the “IC50 Hep-G2” value is reported as “no significant effect; also recorded: did not show any cytotoxicity”. Further, the “IC50 A549” value in assay [3] (MTT, 36 h) is recorded as “no significant effect; also recorded: did not show any cytotoxicity”. Moreover, the “IC50 MCF-7” value in assay [4] (MTT, 36 h) was “no significant effect; also recorded: did not show any cytotoxicity”. The “IC50 Vero” value in assay [5] (36 h) is on record as “did not show any cytotoxicity”. In assay [1] (setting [9]), the inhibition at 1 µg/mL was 14.4 ± 1.5%. For the same compound, in assay [1] (setting [9]), the inhibition at 5 µg/mL is 30.9 ± 1.04%. Further, the inhibition at 25 µg/mL in assay [1] (setting [9]) is 48.8 ± 1.43%. Also, in assay [1] (setting [9]), the inhibition at 50 µg/mL was 54.2 ± 1.27%. Moreover, the Cell survival in the assay on RAW 264.7 macrophages (test concentration 1 µg/mL) was determined as 98.05 ± 0.67%; in the assay on RAW 264.7 macrophages (test concentration 5 µg/mL) it was 97.69 ± 1.20%; with RAW 264.7 macrophages (test concentration 25 µg/mL), 96.78 ± 0.63%; in the assay on RAW 264.7 macrophages (test concentration 50 µg/mL), 98.40 ± 1.73%. For the same compound, in assay [6], the inhibition at 500 µg/mL was 0%. This compound also had a α-glucosidase inhibition rate in assay [7] of 12.69 ± 1.06%.

For the compound `CC(C)[C@@H](C)/C=C/[C@@H](C)[C@H]1CC[C@@H]2[C@]1(C)CC[C@H]1[C@]23C=C[C@]2(C[C@@H](O)CC[C@]12C)OO3` [Compound (2), ergosterol peroxide], the IC50 in assay [2] is 16.2 µg/mL (≈ 37.8 µM); in assay [3] it was 22.5 µg/mL (≈ 52.4 µM); in assay [4], 27.1 µg/mL (≈ 63.2 µM); in assay [5] (setting [10]) it was 11.5 µM; in assay [6] it was more than 1170 µM; in assay [7] it was 51.1 µM. In addition, in assay [5] (36 h), the “IC50 Vero” value is on record as 14.93 µg/mL (≈ 34.8 µM). Besides, in assay [1] (setting [9]), the inhibition at 1 µg/mL was found to be 28 ± 0.84%. The inhibition at 5 µg/mL in assay [1] (setting [9]) was 56.7 ± 1.29%. Besides, the inhibition at 25 µg/mL in assay [1] (setting [9]) came out at 81.4 ± 1.35%. Further, the Cell survival in the assay on RAW 264.7 macrophages (test concentration 1 µg/mL) turned out to be 98.08 ± 1.26%; in the assay with RAW 264.7 macrophages (test concentration 5 µg/mL), 83.99 ± 1.05%; in the assay with RAW 264.7 macrophages (test concentration 25 µg/mL) it was 60.87 ± 2.21%; with RAW 264.7 macrophages (test concentration 50 µg/mL) it was 2.18 ± 0.68%. Besides, in assay [6], the inhibition at 125 µg/mL worked out at 2.54 ± 1.6%. Further, in assay [6], the inhibition at 250 µg/mL was 11.7 ± 2.13%. Also, the inhibition at 500 µg/mL in assay [6] amounted to 25.9 ± 1.24%. Further, the “IC50 α-glucosidase” value in assay [7] was 21.89 µg/mL (≈ 51.1 µM). Besides, in assay [7], the α-glucosidase inhibition rate entry is “greater than 50%”.

For the compound `CC(C)[C@@H](C)/C=C/[C@@H](C)[C@H]1CCC2=C3C=C[C@@]4(O)C[C@@H](O)CC[C@]4(C)[C@H]3CC[C@@]21C` [Compound (3), (3β,5α,22E)-ergosta-6,8(14),22-triene-3,5-diol], the IC50 in assay [2] was 2.89 µg/mL (≈ 7 µM); in assay [3] it was 18.5 µg/mL (≈ 44.9 µM); in assay [4], 16.5 µg/mL (≈ 39.9 µM); in assay [5] (setting [8]) it was 10.4 µg/mL; in assay [5] (setting [10]) it was 24.2 µM; in assay [6], more than 1210 µM. For the same compound, the IC50 in assay [7] came to 60 µM. The “IC50 Vero” value in assay [5] (36 h) was 18.40 µg/mL (≈ 44.6 µM). In addition, in assay [1] (setting [9]), the inhibition at 1 µg/mL came out at 32.8 ± 0.73%. Also, in assay [1] (setting [9]), the inhibition at 5 µg/mL amounted to 55.2 ± 1.2%. The inhibition at 25 µg/mL in assay [1] (setting [9]) worked out at 71.4 ± 1.38%. For the same compound, the Cell survival worked out at 93.19 ± 0.49% in the assay on RAW 264.7 macrophages (test concentration 1 µg/mL), 93.86 ± 1.33% with RAW 264.7 macrophages (test concentration 5 µg/mL), 82.31 ± 0.78% in the assay with RAW 264.7 macrophages (test concentration 25 µg/mL) and 1.70 ± 0.27% in the assay with RAW 264.7 macrophages (test concentration 50 µg/mL). For the same compound, in assay [6], the inhibition at 125 µg/mL turned out to be 1.29 ± 1.11%. In addition, the inhibition at 250 µg/mL in assay [6] was determined as 12.1 ± 0.95%. The inhibition at 500 µg/mL in assay [6] was 23.8 ± 2.31%. Further, the “IC50 α-glucosidase” value in assay [7] stood at 25.81 µg/mL (≈ 62.5 µM). The α-glucosidase inhibition rate result in assay [7] is “greater than 50%”.

For `Cc1c2ccncc2c(C)c2c1[nH]c1ccccc12` [Ellipticine, reference compound], the IC50 in assay [2] worked out at 1.26 µg/mL (≈ 5.12 µM); in assay [3], 1.38 µg/mL (≈ 5.6 µM); in assay [4] it was 2.69 µg/mL (≈ 10.9 µM); in assay [5] (setting [8]), 8.61 µg/mL.
